Assay outcomes: PubChem BioAssay, several laboratories
ZTA DNA inh – ZTA (EBV) inhibition in EBNA-1 counter-screen. P03206. inhibition, % at 11 µM. 320,000 tested, 0.15% active. ZTA-DNA binding, fluorescence polarization. AID 2234; in the data active = inhibition above about 33%
Target sequence (P03206 whole entry, looked up): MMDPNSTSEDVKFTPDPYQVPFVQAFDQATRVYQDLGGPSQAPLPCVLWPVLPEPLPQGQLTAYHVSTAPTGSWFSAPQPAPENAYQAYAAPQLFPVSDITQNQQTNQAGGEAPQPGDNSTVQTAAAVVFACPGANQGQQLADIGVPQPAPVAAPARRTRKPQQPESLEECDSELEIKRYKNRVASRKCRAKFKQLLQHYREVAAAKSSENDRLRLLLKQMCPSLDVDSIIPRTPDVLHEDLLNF
EBNA-1 inh – blocks EBNA-1 binding to DNA | EBNA-1 DNA binding, fluorescence polarization | inhibition, % at 14.8 µM | 300,000 tested, 0.34% active | AID 1950; in the data active = inhibition above about 28%
NR3A LBD binder – modulators (binders) of human NR3A ligand-binding domain; 340,000 tested, 2.5% active; NR3A LBD differential scanning fluorimetry, Tm shift; 0% = protein alone, 100% = glycine-bound protein; Tm shift relative to glycine control, % at 25 µM; AID 1259313;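 active = melting temperature shift of at least 10% of the positive control shift, at one fixed dose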
HCV NS3 hel inh – inhibitors of Hepatitis C virus NS3 helicase; inhibition, % at 10.9 µM; NS3 helicase DNA unwinding, Cy5 molecular beacon fluorescence; AID 1800; 290,000 tested, 0.56% active;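 active = inhibition above the mean of all tested compounds plus 3 SD, set per campaign, cut at about 35% in these data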;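 also: 0% = DMSO wells and 100% = thioflavine S control wells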
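Test system: hepatitis C virus NS3 helicase domain fragment enzyme. Also added: annealed dual-labelled DNA beacon duplex, ATP-started. Timing: 60 min unwinding reaction at 25 °C after ATP addition. Technique: Cy5 fluorescence. Measure: % inhibition of unwinding.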
FGF22 binding – shifts melting point of recombinant human FGF22; recombinant FGF22 thermal shift, SYPRO orange fluorescence; percent of sucrose octasulfate shift, DMSO zero; activity (Tm shift, normalised), % at 9.99 µM; 340,000 tested, 1.5% active;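 active = mean Tm shift, scaled 0 neutral to 100 positive control, at about 1.3% or above, every replicate too, limit read from the data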
Target sequence (Q9HCT0 whole entry, looked up): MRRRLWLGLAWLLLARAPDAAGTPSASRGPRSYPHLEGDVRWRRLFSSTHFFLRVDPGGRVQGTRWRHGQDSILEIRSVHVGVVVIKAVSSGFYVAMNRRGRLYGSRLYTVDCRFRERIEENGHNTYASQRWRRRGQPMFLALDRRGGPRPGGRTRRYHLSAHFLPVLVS
DNA FID counter-1 – displaces DNA intercalator in HCV helicase counter-screen | AID 1845 | DNA fluorescent intercalator displacement, fluorescence | 290,000 tested, 0.17% active | inhibition, % at 7.9 µM;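 also: 0% = vehicle and 100% = reference compound; higher means more ethidium bromide displaced from hairpin DNA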
NS3 helicase cf – HCV NS3 helicase inhibition, confirmation assay; shares compounds with HCV NS3 hel inh; NS3 helicase DNA unwinding, Cy5 molecular beacon fluorescence; inhibition, % at 10.9 µM; 1,600 tested, 31% active;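 active = inhibition above the mean of all tested compounds plus 3 SD, cutoff set per campaign, cut at about 36% in these data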
DNA FID counter-2 – counter-screen for HCV NS3 helicase inhibitors: DNA intercalator displacement. shares compounds with HCV NS3 hel inh. DNA fluorescent intercalator displacement, fluorescence. inhibition, % at 7.9 µM. 1,600 tested, 4% active. AID 1945;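 also: 0% = vehicle and 100% = reference compound; higher means more displacement of ethidium bromide from the DNA hairpin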
Numbers without * were called inactive; · = not tested or not shown. Sampled rows, rich in hits. Any-hit rate of the full collection: about 3.6%. Rule as the data show it, unless noted: active = inhibition above about 37%; inactive = the rest.

SMILES	ZTA DNA inh	EBNA-1 inh	NR3A LBD binder	HCV NS3 hel inh	FGF22 binding	DNA FID counter-1	NS3 helicase cf	DNA FID counter-2
CC(=O)Nc1ccc(S(=O)(=O)N(CCO)Cc2ccccc2)cc1	0	-17	1	2	·	1	·	·
Cc1ccc(C2=NC(=O)/C(=C/c3cc(O)c(O)c(Br)c3)S2)cc1	·	·	4	53*	43*	-6	-17	6
CCO[C@@H]1OC(C(=O)O)=C[C@H](C2CCCCC2)[C@H]1CCCO	-18	-5	1	7	0	-12	·	·
Cc1ccc(C(=O)N/N=C/c2ccc(-c3ccc(Br)cc3[N+](=O)[O-])o2)o1	8	1	-2	48*	0	-11	2	9
CNC[C@H]1OCCCC[C@@H](C)Oc2ccc(NS(=O)(=O)c3ccc(C)cc3)cc2C(=O)N([C@H](C)CO)C[C@H]1C	·	·	·	·	0	·	·	·
c1ccc(-c2csc3ncnc(N4CCN(Cc5ccc6c(c5)OCO6)CC4)c23)cc1	-2	-9	-2	-29	0	-11	·	·
CC1=CC2=NC(=O)/C(=C/c3coc4ccc(Cl)cc4c3=O)C(=N)N2O1	1	-7	-1	42*	·	-3	-20	5
CCCC(C(=O)O)N1C(=O)/C(=C/c2cccn2C)SC1=S (configuration not stated)	-4	-1	1	36*	·	-20	39*	-16
C[C@@H](NC(=O)C[C@H]1CC[C@@H]2[C@H](COC[C@@H](O)CN2C)O1)c1ccccc1	·	·	·	·	0	·	·	·
O=C(Nc1ccc2[nH]ccc2c1)c1ccccc1	-9	-6	-5	3	0	1	·	·
O=C(NNC(=O)c1cc2ccccc2cc1O)Nc1ccccc1F	-2	-1	2	46*	0	-9	-8	-4
CCOC(=O)C(CC)(CCC(=O)OC)c1csc(Nc2ccccc2O)n1 (configuration not stated)	-11	-8	·	40*	·	-39	4	-23
O=C(NCc1ccncn1)[C@@H]1[C@@H](CO)[C@@H]2Cn3c(cccc3=O)[C@H]1N2CC1CC1	·	·	·	·	0	·	·	·
O=C(O)c1cc2nc(-c3cccs3)cc(C(F)(F)F)n2n1	-13	-3	0	39*	0	12	2	9
CC1=NN(C(N)=S)C(=O)C1N=Nc1ccccc1O (configuration not stated)	-18	-13	-1	42*	0	-4	-15	17
C[C@@H]1CN([C@H](C)CO)C(=O)Cc2cc(NC(=O)Cn3cnnn3)ccc2O[C@H]1CN(C)S(=O)(=O)c1cn(C)cn1	·	·	·	·	0	·	·	·
COc1ccc(-c2ccc(CCC(=O)O)n2-c2ccccc2O)cc1	-8	12	0	45*	0	-19	6	-3
Cc1c(NC(=O)CN2C(=O)NC3(CCCC3)C2=O)c(=O)n(-c2ccccc2)n1C	-15	-6	0	36*	0	-1	-4	16
C[C@H]1CN([C@@H](C)CO)C(=O)Cc2cc(NC(=O)Nc3ccc4c(c3)OCO4)ccc2O[C@H]1CN(C)C(=O)Nc1cccc2ccccc12	·	·	·	·	0	·	·	·
CCNC(=O)N1CCN(c2ccc(N3CCN(Cc4ccccc4)[C@@H](C)C3)c(C)c2)[C@@H](C)C1	·	·	·	·	-1	·	·	·
CN1C(=O)c2cc(NC(=O)Cc3ccccc3)ccc2OC[C@H]2O[C@H](CC(=O)O)CC[C@@H]21	·	·	·	·	-2	·	·	·
O=C1NN(c2ccc(Cl)cc2)C(=O)/C1=C\c1ccc(-c2cccc(C(=O)O)c2)o1	·	·	-4	46*	0	-16	66*	15
Cc1noc(C)c1S(=O)(=O)Nc1ccc2c(c1)C(=O)N([C@H](C)CO)C[C@H](C)[C@@H](CN(C)S(=O)(=O)c1cccs1)OCCCC[C@H](C)O2	·	·	·	·	0	·	·	·
COCC(=O)N1[C@@H](CO)[C@@H](c2ccc(-c3ccccc3OC)cc2)C12CN(C(C)=O)C2	·	·	·	·	0	·	·	·
CCOC(=O)c1c(N2C(=O)Nc3ccccc3N2O)sc2c1CCCCC2	-3	4	0	47*	0	-30	75*	-13
SMILES	ZTA DNA inh	EBNA-1 inh	NR3A LBD binder	HCV NS3 hel inh	FGF22 binding	DNA FID counter-1	NS3 helicase cf	DNA FID counter-2
O=C(C[C@H]1C=C[C@@H](NC(=O)c2ccccn2)[C@@H](CO)O1)NCc1cc(F)cc(F)c1	·	·	·	·	0	·	·	·
O=C(O)c1ccc2nc(-c3ccco3)c(-c3ccco3)nc2c1	·	·	-1	45*	0	-6	67*	10
C[C@@H]1CN([C@@H](C)CO)C(=O)c2cc(Br)cnc2O[C@@H]1CN(C)C(=O)c1ccccc1F	·	·	·	·	0	·	·	·
Nc1ccc(S(=O)(=O)NC2(C(F)(F)F)NC(=O)N(c3ccc(F)cc3)C2=O)cc1 (configuration not stated)	6	-2	-3	-7	0	-3	·	·
O=C(C[C@H]1C[C@@H]2c3cc(NC(=O)Nc4ccccc4F)ccc3O[C@@H]2[C@@H](CO)O1)NC1CCCCC1	·	·	·	·	0	·	·	·
COc1ccc(S(=O)(=O)Nc2cc(SCC(=O)O)c(O)c3ccccc23)cc1	13	-15	-26	35	0	-10	·	·
FC(F)(F)c1ccccc1CNCc1ccncc1	4	-19	-4	-12	0	8	·	·
O=C(Nc1nc2c(F)cc(F)cc2s1)C1CC(=O)N(Cc2ccco2)C1 (configuration not stated)	3	4	1	41*	0	-10	-8	-27
S=c1[nH]nc(-c2ccc(Cl)cc2)n1/N=C/C=C/c1ccco1	-2	7	0	27	·	-13	·	·
Cc1cc2nc3c(=O)n(CCc4ccccc4)c(=O)[nH]c3nc2cc1N	-1	-4	-6	38*	0	-5	6	9
COc1ccc(NS(=O)(=O)c2ccc(N3CCOCC3)c(NC(=O)c3ccc(F)cc3)c2)cc1	-8	-2	-15	-11	0	-23	·	·
CCCCC(NC(=O)Cc1c(C)c2cc3c4c(oc3cc2oc1=O)CCCC4)C(=O)O (configuration not stated)	-7	9	-2	40*	-1	-10	51*	-12
CC(=O)C1=C(NC(=O)c2ccc(C(F)(F)F)cc2)C[C@@H]2[C@H]1C2(C)C	0	0	1	3	0	-4	·	·
Nc1c(C(=O)Nc2ccc(Br)cc2)sc2nc(-c3ccco3)ccc12	3	1	8	69*	·	-13	28	5
O=[N+]([O-])c1cc([N+](=O)[O-])c2oc(-c3ccccc3)c(Br)c2c1O	·	·	-5	45*	·	47*	74*	68*
Cn1cccc1CC(=O)NNC(=O)Nc1cccc(Cl)c1	7	-4	-1	38*	0	-10	-15	25
Cc1nnc2sc(SCC(=O)Nc3nccs3)nn2c1=O	-7	-4	-2	40*	·	-9	5	2
